The values that follow come from paper PMC6219460 (SLAS discovery : advancing life sciences R & D, 2017).

Test [1] concerns the target human CB1 receptor (Homo sapiens, UniProt P21554). The test is classed as binding. As to conditions: for inhibition of [3H]CP 55,940 binding to CB1 receptors (in words): concentrations up to 10 μM.
The target of test [2] is T1, human CB2 receptor (Homo sapiens, UniProt P34972). The test is described as follows: [35S]GTPγS binding assay, HEK293 membranes expressing CB2. The class given is biochemical. As to conditions: 10 μM GDP. An outline of the steps:
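HEK293 membranes expressing recombinant human CB2 (8 µg/well) were incubated with 0.1 nM [35S]GTPγS, 10 µM GDP, 0.1% (w/v) BSA and test compound (typically 1 nM–10 µM) in 50 mM Tris-HCl pH 7.4, 3 mM MgCl2, 0.2 mM EGTA, 100 mM NaCl. Nonspecific binding was set with 10 µM unlabeled GTPγS. Reactions were stopped by filtration. Duplicates, three experiments.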

For test [3], the target named is T1, human CB2 receptor. The test is classed as binding. The settings on record: for selectivity for CB2 versus CB1 (in words): from radioligand binding at CB2 and CB1.
Where [4] appears, read: read-out: log (Ki, Molar) CB1 (converted), [3H]CP 55,940 tracer at 1.5 nM.
The mark [5] stands for this setting: EC50 GTPγS binding, 0.1 nM [35S]GTPγS.
[6] abbreviates: Ki (μM) CB2, [3H]CP 55,940 tracer at 1.5 nM.
[7] abbreviates: log (EC50, Molar) GTPγS binding CB2, 0.1 nM [35S]GTPγS.

Where two headings read alike, the source gives them in different places. A value given as a limit tells only on which side of the number the result lay.

Chain of human CB1 receptor (P21554 whole entry): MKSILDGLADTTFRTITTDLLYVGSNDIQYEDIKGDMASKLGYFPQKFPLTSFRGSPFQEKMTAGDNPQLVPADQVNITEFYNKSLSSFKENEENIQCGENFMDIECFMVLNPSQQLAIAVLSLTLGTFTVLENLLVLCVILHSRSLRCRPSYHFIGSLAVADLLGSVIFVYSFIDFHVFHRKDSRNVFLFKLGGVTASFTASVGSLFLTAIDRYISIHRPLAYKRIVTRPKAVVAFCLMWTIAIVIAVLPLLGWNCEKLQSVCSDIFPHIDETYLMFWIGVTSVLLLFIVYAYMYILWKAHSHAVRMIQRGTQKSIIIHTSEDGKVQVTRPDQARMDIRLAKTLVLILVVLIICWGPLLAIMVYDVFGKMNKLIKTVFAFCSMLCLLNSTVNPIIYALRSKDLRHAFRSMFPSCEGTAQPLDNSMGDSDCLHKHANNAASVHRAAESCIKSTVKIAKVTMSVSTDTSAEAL
T1 sequence (P34972 whole entry): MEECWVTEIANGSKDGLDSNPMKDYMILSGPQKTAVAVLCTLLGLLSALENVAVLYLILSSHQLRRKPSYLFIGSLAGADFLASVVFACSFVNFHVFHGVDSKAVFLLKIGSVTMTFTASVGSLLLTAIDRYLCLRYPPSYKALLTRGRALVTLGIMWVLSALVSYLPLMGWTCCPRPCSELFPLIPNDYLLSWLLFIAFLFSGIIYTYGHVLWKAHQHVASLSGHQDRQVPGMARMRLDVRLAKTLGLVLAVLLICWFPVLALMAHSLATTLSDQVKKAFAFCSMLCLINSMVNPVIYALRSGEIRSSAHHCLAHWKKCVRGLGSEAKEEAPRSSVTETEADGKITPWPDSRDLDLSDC

In the case of `CC(C)c1cc(C2CCCN2C(=O)c2cc(-c3ccc4c(c3)OCO4)on2)no1` (stereo not drawn) [Compound 1, (5-(benzo[d][1,3]dioxol-5-yl)isoxazol-3-yl)(2-(5-isopropylisoxazol-3-yl)pyrrolidin-1-yl)methanone], the Ki in test [1] is > 10000 nM; in test [1] (setting [4]) it was > 10000 nM; in test [3] (setting [6]), 2.3 µM. In test [1], the “inhibition of [3H]CP 55,940 binding to CB1 receptors (in words)” value is “no measurable inhibition”. In test [2] (setting [5]), the response was half-maximal at 500 nM (EC50). In addition, the “selectivity for CB2 versus CB1 (in words)” value (“selectivity” for short) in test [3] is recorded as “selectively bind CB2 receptors”.

Regarding `CCc1c(C)sc(NC(=O)C(Sc2ccccc2)c2ccccc2)c1C(=O)OC` (stereo not drawn) [Compound 3, methyl 4-ethyl-5-methyl-2-(2-phenyl-2 (phenylthio)acetamido)thiophene-3-carboxylate], the results for the Ki in test [1] and in test [3] (setting [6]) were 1600 nM and 0.8 µM, respectively. The EC50 in test [2] (setting [7]) is 39.8 nM. Also, the “selectivity” value in test [3] is “only weakly selective”.

Take `CC1CCN(C(NC(=O)c2ccc(C(C)(C)C)cc2)C(Cl)(Cl)Cl)CC1` (stereo not drawn) [Compound 4, 4-(tert-butyl)-N-(2,2,2-trichloro-1-(4-methylpiperidin-1 yl)ethyl)benzamide]: the Ki is > 10000 nM in test [1]; > 10000 nM in test [1] (setting [4]); 0.2 µM in test [3] (setting [6]); 0.251 µM in test [3] (log (Ki, Molar) CB2, [3H]CP 55,940 tracer at 1.5 nM). Also, the “inhibition of [3H]CP 55,940 binding to CB1 receptors (in words)” value in test [1] is “no detectable inhibition”. Also, the EC50 in test [2] (setting [5]) was 80 nM. The “selectivity” value in test [3] is “selectively bind CB2 receptors”.

`c1ccc(Nc2nc3ccccc3nc2Nc2ccccc2)cc1` [Compound 2, N2,N3-diphenylquinoxaline-2,3-diamine]: the Ki in test [1] came to 1800 nM; in test [3] (setting [6]), 1.1 µM. Also, in test [2] (setting [7]), the EC50 was 501 nM. The “selectivity” value in test [3] is “only weakly selective”.
